The record followed here is ChEMBL document CHEMBL1151915, “Structure-activity relationship studies of small-molecule inhibitors of Wnt response” (Bioorg Med Chem Lett, 2009).

The structures appear in SMILES notation. Values after ≈ are worked out from the molar mass of the structure shown. Active and inactive are the calls of the source. The calls are words filed in the database; no cut-off is given here.

Series [1] can be described thus: Half life in mouse blood. The class given is ADME, tissue-based. Put shortly: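 Compound at 2 μM incubated in whole blood from C57BL/6 mice; incubation stopped at set time points by adding methanol; saline or buffer incubations run as controls.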
Series [2] in a line: Half life in mouse hepatocytes. In kind it is ADME, cell-based, Liver, Hepatocyte. Put shortly: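 Cryopreserved murine CD1 hepatocytes (10^5 cells) incubated with 2 μM compound; reactions stopped at set time points with methanol; saline or buffer incubations served as controls.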
The nature of series [3]: Half life in mouse liver S9 fraction. In kind it is ADME, subcellular.
Series [4] is filed under the species Danio rerio. Kind of series: Inhibition of fin regeneration in zebrafish. The class given is functional.

Consider `O=C(Nc1cccc2cccnc12)c1ccc(N2C(=O)[C@@H]3[C@H](C2=O)[C@@H]2C=C[C@H]3C2)cc1`, for which the half-life in series [1] turned out to be 60 min; in series [2] it was 20 min; in series [3] it was 20 min. The compound further came in with an MIC in series [4] of 0.5 µM (≈ 0.205 µg/mL).
`O=C(Nc1ccc(F)cc1F)c1ccc(N2C(=O)[C@@H]3[C@H](C2=O)[C@@H]2C=C[C@H]3C2)cc1`: the inhibition result in series [4] was “Active”.
`COc1ccccc1NC(=O)c1ccc(N2C(=O)[C@@H]3[C@H](C2=O)[C@@H]2C=C[C@H]3C2)cc1` showed a half-life in series [2] of 10 min.
On the same count and under the same terms, the figure for `O=C(Nc1ccc(F)cc1)c1ccc(N2C(=O)[C@@H]3[C@H](C2=O)[C@@H]2C=C[C@H]3C2)cc1` is 60 min.
